ANO1 activ – activates or potentiates the mouse TMEM16A chloride channel; HEK293 TMEM16A/YFP-H148Q/I152L, iodide quench fluorescence; stronger effect = lower value; 340,000 compounds, 0.3% hits; AID 623877; B-score at 10 µM; Q8BHY3;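 active = fluorescence-ratio B-score plate-corrected deviation score at least 3 library SD below zero, with starting fluorescence score within 5 deviations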;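 note: channel opened by trigger with iodide after compound preincubation; score built on the fluorescence ratio of max minus min over baseline; more negative score means more quench and so TMEM16A activation or potentiation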
Target sequence (Q8BHY3 whole entry, looked up): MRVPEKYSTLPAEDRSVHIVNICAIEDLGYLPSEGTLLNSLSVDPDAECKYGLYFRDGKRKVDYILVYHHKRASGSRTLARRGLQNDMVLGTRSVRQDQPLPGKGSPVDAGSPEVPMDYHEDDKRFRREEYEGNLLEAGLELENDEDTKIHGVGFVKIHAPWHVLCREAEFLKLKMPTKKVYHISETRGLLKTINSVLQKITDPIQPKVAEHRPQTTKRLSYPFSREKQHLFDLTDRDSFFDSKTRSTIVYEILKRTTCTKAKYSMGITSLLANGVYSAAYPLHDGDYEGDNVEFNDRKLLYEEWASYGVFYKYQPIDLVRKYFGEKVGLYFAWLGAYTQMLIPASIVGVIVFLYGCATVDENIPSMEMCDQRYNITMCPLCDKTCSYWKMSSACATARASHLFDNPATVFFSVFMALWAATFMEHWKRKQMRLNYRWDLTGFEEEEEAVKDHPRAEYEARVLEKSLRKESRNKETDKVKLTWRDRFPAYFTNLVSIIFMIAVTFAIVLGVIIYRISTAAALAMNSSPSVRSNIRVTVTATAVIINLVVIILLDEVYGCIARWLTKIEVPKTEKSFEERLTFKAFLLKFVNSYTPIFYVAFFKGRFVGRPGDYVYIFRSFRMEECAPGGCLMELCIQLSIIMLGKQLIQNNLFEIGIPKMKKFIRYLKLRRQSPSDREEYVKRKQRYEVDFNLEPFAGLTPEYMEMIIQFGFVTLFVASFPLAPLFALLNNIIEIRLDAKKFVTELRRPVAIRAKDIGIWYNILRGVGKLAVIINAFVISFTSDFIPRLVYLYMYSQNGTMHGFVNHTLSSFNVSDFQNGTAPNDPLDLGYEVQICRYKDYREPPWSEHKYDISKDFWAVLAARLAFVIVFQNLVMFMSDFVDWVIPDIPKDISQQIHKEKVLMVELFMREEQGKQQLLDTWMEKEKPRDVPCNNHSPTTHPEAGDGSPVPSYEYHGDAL
TMEM16A inh – mouse TMEM16A channel inhibition, primary screen; HEK293 TMEM16A/YFP iodide influx fluorescence, ionomycin; 310,000 compounds, 1.2% hits; Q8BHY3; normalized B-score (activity score, 25-100; higher = stronger inhibition) at 10 µM;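 active = ratio plate-corrected score three or more library SD toward inhibition, starting fluorescence score within five deviations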;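 note: score derived from kinetic fluorescence span divided by baseline fluorescence per well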
UPR CHOP act – activators of apoptotic arm of unfolded protein response (CHOP); CHO-CHOP luciferase reporter, UPR activation, luminescence; percent of tunicamycin response over DMSO baseline; activation, % at 10 µM; 330,000 compounds, 0.34% hits; AID 449763;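 active = at 10 µM dose, activation of 40% or more, normalized to positive control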;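 note: 100% = tunicamycin at 10 µg/mL and 0% = DMSO alone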
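Assay system: CHO cells with stable CHOP pathway luciferase reporter; Buffer or medium: F12 plus 10% serum; Times: 16-18 h cell attachment, then 6 h compound exposure, 37 °C; Signal: luciferase luminescence; Read-out basis: percent activation relative to tunicamycin control; Control set: tunicamycin high control, DMSO low control.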
Hep lipid drop – hepatic lipid droplet formation modulation; AML12 mouse hepatocytes, oleate lipid droplets, BODIPY imaging; inhibition, % at 6.5 µM; 240,000 compounds, 0.4% hits; AID 1656;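 active = lipid droplet intensity inhibited by at least 50%, with more than 500 cells counted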
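Material – mouse AML12 hepatocyte cell line, fixed after treatment · Compound dosing – one dose, 6.5 µM compound · Times – compound with oleate, overnight · Measured by – Image-based BODIPY and DAPI two-channel analysis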
UPR XBP1 act – activators of adaptive arm of unfolded protein response (XBP1). CHO-XBP1 luciferase reporter, IRE1-XBP1 UPR activation, luminescence; percent of tunicamycin response, DMSO as zero. 330,000 compounds, 0.33% hits. activation, % at 20 µM. AID 463104;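 active = versus positive control, 20 µM dose yields 30% or more activation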;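 note: 100% = tunicamycin at 10 µg/mL and 0% = DMSO only wells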
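Material: CHO-XBP1 cells stably carrying IRE1-XBP1-driven luciferase reporter / Amount: 1000 cells per well / Compound: 20 µM, 1% DMSO / Times: 6 h treatment, 37 °C / Detection: luciferase luminescence / Measure: % activation of reporter signal versus tunicamycin and DMSO controls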
CHOP inhibitor – CHOP inhibition in unfolded protein response; 220,000 compounds, 3.8% hits; CHO-K1 CHOP-promoter luciferase, tunicamycin-induced, 15-18 h; inhibition, % at 10 µM;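 active = compounds that reduced the stress-induced luciferase reporter signal by more than about 70% of percent inhibition, limit read from the data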;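 note: 0% = tunicamycin plus vehicle and 100% = wells without tunicamycin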
* = called active by the depositor. Rows were chosen to be rich in hits. Some 4.2% of all compounds tested hit in one or more screens of this group.

Results for Cc1cc(NC(=O)CSc2ncnc3sc(C)c(C)c23)no1 ?
ANO1 activ: inactive; TMEM16A inh: inactive; UPR CHOP act: 0.1; Hep lipid drop: 29.6; UPR XBP1 act: -0.5; CHOP inhibitor: 19.7

How did COC(=O)c1ccc(CN2CCc3ccc(NC(=O)c4ccncc4)cc3C2)cc1 do in these assays?
ANO1 activ: inactive; TMEM16A inh: 100*; UPR CHOP act: 0.6; Hep lipid drop: 22.7; UPR XBP1 act: -4.8

Results for C=CCN1C(=O)S/C(=C/c2ccc(Sc3nc4ccccc4[nH]3)o2)C1=O ?
ANO1 activ: inactive; TMEM16A inh: 100*; UPR CHOP act: 0.8; Hep lipid drop: -42.5; UPR XBP1 act: -0.1; CHOP inhibitor: 38.2

What do the screens show for `O=C(Cn1c(=O)oc2cc(S(=O)(=O)N3CCOCC3)ccc21)N1CCc2ccccc2C1`?
ANO1 activ: inactive; TMEM16A inh: inactive; UPR CHOP act: 1.4; UPR XBP1 act: -4.0; CHOP inhibitor: 9.4

What do the screens show for `FC(F)(F)c1cc(-c2cccs2)nc(-n2cc(Cl)cn2)n1`?
ANO1 activ: inactive; TMEM16A inh: inactive; UPR CHOP act: 0.1; Hep lipid drop: -1.5; UPR XBP1 act: 1.7; CHOP inhibitor: 85.1*

What do the screens show for `N#Cc1ccc(N[C@@H]2CCN3C(=O)c4ccccc4[C@@H]3C[C@H]2O)cc1`?
ANO1 activ: inactive; UPR CHOP act: 0.5; UPR XBP1 act: -0.3

How did CC[C@H](C)[C@H]1O[C@]2(CC[C@@H]1C)C[C@@H]1C[C@@H](CC=C(C)[C@@H](O[C@H]3C[C@H](OC)[C@@H](O[C@H]4C[C@H](OC)[C@@H](O)[C@H](C)O4)[C@H](C)O3)[C@@H](C)C=CC=C3CO[C@@H]4[C@H](O)C(C)=C[C@@H](C(=O)O1)[C@]34O)O2 do in these assays?
ANO1 activ: inactive; TMEM16A inh: 25*; UPR CHOP act: 39.3; UPR XBP1 act: 63.5*

How did Cc1csc(=O)n1CC(=O)OCc1nnc(-c2ccccc2)o1 do in these assays?
ANO1 activ: inactive; TMEM16A inh: inactive; UPR CHOP act: 3.1; UPR XBP1 act: 1.9

What do the screens show for `O=C(Nc1nc2n(n1)C(c1ccc(Cl)cc1)CC(c1ccc(Cl)cc1)N2)c1ccco1` (centres undefined)?
TMEM16A inh: inactive; UPR CHOP act: 1.2; Hep lipid drop: -13.3; UPR XBP1 act: -3.6; CHOP inhibitor: 80.5*

Results for NS(=O)(=O)c1ccc(CCNC(=O)COC(=O)Cc2c(F)cccc2Cl)cc1 ?
ANO1 activ: inactive; TMEM16A inh: inactive; UPR CHOP act: 0.5; Hep lipid drop: -6.9; UPR XBP1 act: -1.2

Results for O=C(NC(C(=O)N/N=C/c1cccnc1)c1n[nH]c(=O)c2ccccc12)c1ccccc1 (centres undefined) ?
ANO1 activ: -6.39*; TMEM16A inh: inactive; UPR CHOP act: 0.5; Hep lipid drop: -0.5; UPR XBP1 act: -2.8; CHOP inhibitor: -9.4

How did Cc1ccc2nc(NC(=O)CNS(=O)(=O)c3ccc(Br)s3)sc2c1 do in these assays?
ANO1 activ: inactive; TMEM16A inh: inactive; UPR CHOP act: -0.5; UPR XBP1 act: 0.2; CHOP inhibitor: 3.3

Results for COc1cc2c(cc1NC(=O)c1cc(-c3cccnc3)nc3ccc(C)cc13)oc1ccccc12 ?
ANO1 activ: inactive; TMEM16A inh: inactive; UPR CHOP act: -1.1; UPR XBP1 act: 0.1; CHOP inhibitor: 86.3*

How did CC1Cc2ccccc2N1c1ncnc2c1nnn2Cc1ccccc1 (centres undefined) do in these assays?
ANO1 activ: inactive; TMEM16A inh: inactive; UPR CHOP act: -1.4; UPR XBP1 act: -0.7; CHOP inhibitor: 73.0*

Results for COCc1cc(C)nc(SCC(=O)Oc2ccccc2)c1C#N ?
ANO1 activ: inactive; TMEM16A inh: inactive; UPR CHOP act: -0.1; Hep lipid drop: 0.4; UPR XBP1 act: -0.6; CHOP inhibitor: 26.6

Results for CC(C)Sc1ncnc2c1oc1ccccc12 ?
ANO1 activ: inactive; TMEM16A inh: inactive; UPR CHOP act: 11.0; UPR XBP1 act: 7.4; CHOP inhibitor: 74.5*

What do the screens show for `CC(=O)Nc1ccc(N2C(C(C)=O)=NN(c3ccc(Cl)cc3)C2c2sccc2C)cc1` (centres undefined)?
ANO1 activ: inactive; TMEM16A inh: inactive; UPR CHOP act: -1.8; Hep lipid drop: -28.0; UPR XBP1 act: -1.3; CHOP inhibitor: 62.2

How did O=S(=O)(c1cccc(NC(=S)N2CCN(c3cccc(Cl)c3)CC2)c1)C(F)F do in these assays?
ANO1 activ: inactive; TMEM16A inh: inactive; UPR CHOP act: -2.8; Hep lipid drop: -19.5; UPR XBP1 act: 0.1; CHOP inhibitor: 70.0*

What do the screens show for `CCOc1ccc(C2/C(=C(\O)c3ccc4c(c3)OCCO4)C(=O)C(=O)N2CCN2CCOCC2)cc1OC` (centres undefined)?
ANO1 activ: inactive; TMEM16A inh: inactive; UPR CHOP act: -0.4; Hep lipid drop: 3.9; UPR XBP1 act: -5.1

How did CCN(C(=O)COC(=O)CCC1CCCC1)c1c(N)n(Cc2ccccc2)c(=O)[nH]c1=O do in these assays?
ANO1 activ: inactive; UPR CHOP act: 0.2; UPR XBP1 act: 0.1

Results for O=C(Nc1ccccc1)Nc1nnc(Cc2ccc([N+](=O)[O-])cc2)s1 ?
ANO1 activ: inactive; TMEM16A inh: inactive; UPR CHOP act: 5.2; Hep lipid drop: -3.0; UPR XBP1 act: 1.8; CHOP inhibitor: 90.3*

What do the screens show for `CCCCCc1nnc(NC(=O)C2=COCCO2)s1`?
ANO1 activ: inactive; TMEM16A inh: inactive; UPR CHOP act: 3.5; UPR XBP1 act: -0.3

What do the screens show for `COc1ccc(S(=O)(=O)NCc2ccc(C(=O)NCCCN3CC(C)CC(C)C3)cc2)cc1` (centres undefined)?
ANO1 activ: inactive; TMEM16A inh: inactive; UPR CHOP act: -1.4; Hep lipid drop: -63.4; UPR XBP1 act: -2.2

What do the screens show for `CCCCOc1ccc(C2OC34CCCCC3C(C#N)(C#N)C2(C#N)C(=N)O4)cc1` (centres undefined)?
ANO1 activ: inactive; TMEM16A inh: inactive; UPR CHOP act: 33.9; Hep lipid drop: -3.0; UPR XBP1 act: -0.6; CHOP inhibitor: -12.5

How did COc1ccc(OC)c(NC(=O)c2nc(S(=O)(=O)Cc3ccccc3)ncc2Cl)c1 do in these assays?
ANO1 activ: inactive; TMEM16A inh: inactive; UPR CHOP act: -11.0; Hep lipid drop: -0.9; UPR XBP1 act: -11.0

How did O=c1cc(-c2ccc(Cl)cc2)[nH]c2ccccc12 do in these assays?
TMEM16A inh: inactive; UPR CHOP act: 3.7; Hep lipid drop: -8.7; UPR XBP1 act: -1.8; CHOP inhibitor: 22.3

Bioassay records as filed in PubChem.
